Calls of active or inactive are those of the source. No cut-off for these calls is given here.
Key:
K562 = test: Cytotoxicity in human K562 cells assessed as reduction in cell viability incubated for 72 hrs by cell-QB reagent based assay; settings: K562, 72 h
In short: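 K562 cells seeded at 0.5 × 10⁴ per well in RPMI and exposed to a range of compound concentrations, up to 100 µM, for 72 h. Cell-QB reagent was added for the final 2 h and read by fluorescence. Viability was expressed as % of untreated cells after subtracting a media-only blank. Three independent experiments.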

[1] = molecular target: T1, Butyrophilin subfamily 3 member A1 (Homo sapiens, UniProt O00481); test: Binding affinity to BTN3A1 in human PBMC assessed as stimulation of Vgamma9 Vdelta2 T cells at 100 nM incubated for 3 days and measured after 11 days post compound removal by flow cytometry
In short: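 Human PBMC exposed to compound at 100 nM for 3 days, then left to proliferate 11 days before counting Vγ9Vδ2 T cells. […] Negative control was cells with interleukin 2 and no compound. Data from 3 independent experiments.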
Target sequence in this assay (O00481 30-513 limits assumed): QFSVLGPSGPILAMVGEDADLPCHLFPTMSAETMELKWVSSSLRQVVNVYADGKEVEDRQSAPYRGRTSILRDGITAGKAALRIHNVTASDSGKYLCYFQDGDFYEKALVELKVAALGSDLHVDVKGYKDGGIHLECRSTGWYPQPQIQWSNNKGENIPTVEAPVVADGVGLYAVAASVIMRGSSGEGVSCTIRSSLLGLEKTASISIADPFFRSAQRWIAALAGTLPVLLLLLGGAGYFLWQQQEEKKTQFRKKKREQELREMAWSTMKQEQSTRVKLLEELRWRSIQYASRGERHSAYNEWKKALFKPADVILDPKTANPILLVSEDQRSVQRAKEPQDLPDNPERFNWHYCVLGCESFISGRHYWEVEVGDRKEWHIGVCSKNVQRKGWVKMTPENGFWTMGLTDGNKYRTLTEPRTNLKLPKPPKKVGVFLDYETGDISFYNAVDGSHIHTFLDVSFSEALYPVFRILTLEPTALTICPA

[2] = molecular target: T1, Butyrophilin subfamily 3 member A1; test: Binding affinity to BTN3A1 in human Vgamma9 Vdelta2 T cells mixed with human K562 cells pretreated with compound for 4 hrs assessed as INF-gamma production measured after 20 hrs by ELISA
In short: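 K562 target cells loaded with compound for 4 h, then washed. They were co-cultured with Vγ9Vδ2 T cells purified by negative selection, at 3:1 effector:target. After 20 h, supernatant interferon γ was measured by ELISA. EC₅₀ reported with 95% CI. Three independent experiments using ≥2 donors.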
Target sequence in this assay (O00481 whole entry): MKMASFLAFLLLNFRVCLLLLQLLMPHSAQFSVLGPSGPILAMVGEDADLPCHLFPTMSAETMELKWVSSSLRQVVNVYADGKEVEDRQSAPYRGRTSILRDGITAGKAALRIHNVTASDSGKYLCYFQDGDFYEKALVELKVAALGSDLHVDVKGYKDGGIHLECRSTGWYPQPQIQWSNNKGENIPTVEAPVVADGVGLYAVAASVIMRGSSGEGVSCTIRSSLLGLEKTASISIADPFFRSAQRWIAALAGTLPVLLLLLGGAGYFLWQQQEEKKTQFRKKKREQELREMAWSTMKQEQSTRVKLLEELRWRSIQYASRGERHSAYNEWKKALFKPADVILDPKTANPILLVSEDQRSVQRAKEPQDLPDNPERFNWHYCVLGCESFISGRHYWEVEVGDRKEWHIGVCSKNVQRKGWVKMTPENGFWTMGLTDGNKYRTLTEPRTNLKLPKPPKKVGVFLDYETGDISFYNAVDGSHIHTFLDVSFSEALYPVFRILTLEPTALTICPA

[3] = molecular target: T1, Butyrophilin subfamily 3 member A1; test: Binding affinity to BTN3A1 in human PBMC assessed as stimulation of Vgamma9 Vdelta2 T cells at 100 nM incubated for 3 days and measured after 11 days post compound removal by flow cytometry relative to (E)-dimethyl 5-hydroxy-4-methylpent-3-enylphosphonate
Target sequence in this assay (O00481 30-513 limits assumed): as the sequence (O00481 30-513 limits assumed) above

[4] = Stability in 50% pooled human plasma assessed as half life at 100 uM by LC-MS method; type: ADME, cell-free
In short: (§1)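 Compound at 100 µM final in pooled human plasma diluted to 50% with PBS, pH 7.5. Analysed by positive-mode LC-MS on C18 with a water/acetonitrile gradient from 25 to 80% over 9 min. Fraction remaining came from peak integration, and half-life was calculated from it. Each point run 2–4 times.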

[5] = molecular target: T1, Butyrophilin subfamily 3 member A1; test: Binding affinity to BTN3A1 in human PBMC assessed as stimulation of Vgamma9 Vdelta2 T cells at 100 nM incubated for 3 days and measured after 11 days post compound removal by flow cytometry relative to sodium (E)-5-hydroxy-4-methylpent-3-enylphosphonate
Target sequence in this assay (O00481 30-513 limits assumed): as above

[6] = Half life in human plasma; type: ADME, cell-free
In short: as §1, with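 “7.5. Incubated for various times, including 2 and 24 h, then extracted with acetonitrile and centrifuged.” for “7.5.”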

[7] = Stability in 50% pooled human plasma assessed as compound hydrolysis at 100 uM after 2 hrs by LC-MS method relative to control; type: ADME, cell-free; settings: read-out: Drug degradation
In short: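 Compound at 100 µM final in pooled human plasma diluted to 50% with PBS, pH 7.5. Sampled at 2 h (also 24 h), then extracted into acetonitrile and debris spun down. Analysed by positive-mode LC-MS on C18 with a 25→80% acetonitrile gradient over 9 min. Fraction remaining from peak integration; 2–4 independent runs.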

Row | SMILES | IC50 (K562) [nM] | Activity [1] | EC50 [2] [nM] | Ratio EC50 [3] | t1/2 [4] [h] | Ratio EC50 [5] | half-life [6] [h] | metabolised at 2 h, 100 µM [7] [%]
1 | CCOC(=O)CNP(=O)(CC/C=C(\C)CO)Oc1ccccc1 (stereo unspecified) | > 100000 | Active | 170 |  |  |  |  | 
2 | Oc1ccc2ccccc2c1 [BETANAPHTHOL] | > 100000 |  |  |  |  |  |  | 
3 | COC(=O)CNP(=O)(CC/C=C(\C)CO)Oc1ccc2ccccc2c1 (stereo unspecified) | > 100000 | Active | 120 | 9.3 | > 24 | 6900 |  | 
4 | CCOC(=O)CNP(=O)(CC/C=C(\C)CO)Oc1cccc2ccccc12 (stereo unspecified) |  | Active | 62 | 15 | > 24 | 11000 |  | 
5 | C/C(=C\COP(=O)(O)OP(=O)(O)O)CO |  | Active |  |  |  |  |  | 
6 | CCOC(=O)CNP(=O)(CC/C=C(\C)CO)Oc1ccc2ccccc2c1 (stereo unspecified) |  | Active | 93 | 10 | > 24 | 7500 |  | 
7 | C/C(=C\CCP(=O)(NCC(=O)OC(C)C)Oc1ccccc1)CO (stereo unspecified) |  | Active | 740 | 4.9 | > 24 | 3600 |  | 
8 | C/C(=C\CCP(=O)(NCC(=O)OC(C)C)Oc1ccc2ccccc2c1)CO (stereo unspecified) | > 100000 | Active | 210 | 6.6 | > 24 | 4900 |  | 
9 | C/C(=C\CCP(=O)(NCC(=O)OC(C)C)Oc1cccc2ccccc12)CO (stereo unspecified) | > 100000 | Active | 290 | 16 | > 24 | 12000 |  | 
10 | COC(=O)CNP(=O)(CC/C=C(\C)CO)Oc1cccc2ccccc12 (stereo unspecified) | 40000 | Active | 130 | 12 | > 24 | 9100 |  | 
11 | COc1ccc2cc(C(=O)OCOP(=O)(CC/C=C(\C)CO)OC)c(=O)oc2c1 (stereo unspecified) |  |  |  |  |  |  | 6 to 8 | 
12 | COC(=O)CNP(=O)(CC/C=C(\C)CO)Oc1ccccc1 (stereo unspecified) | > 100000 | Active | 460 | 3.6 | > 24 | 2700 |  | 
13 | C/C(=C\CCP(=O)(OCOC(=O)C(C)(C)C)OCOC(=O)C(C)(C)C)CO |  | Active |  |  | 8.4 |  |  | > 95
14 | Oc1ccccc1 [PHENOL] | > 100000 |  |  |  |  |  |  | 
15 | Oc1cccc2ccccc12 [1-NAPHTHOL] | > 100000 |  |  |  |  |  |  | 

— ChEMBL document CHEMBL4196196, “Phosphonamidate Prodrugs of a Butyrophilin Ligand Display Plasma Stability and Potent Vγ9 Vδ2 T Cell Stimulation” (J Med Chem, 2018)
